This note sets out measurements from ChEMBL document CHEMBL1148910, “A coumarin from Mallotus resinosus that mediates DNA cleavage” (J Nat Prod, 2004).

The subject of experiment [1] is Escherichia coli. Briefly: Induction of strand scission in pBR322 DNA assessed as conversion from supercoiled form to nicked form at 1000 uM after 60 mins by agarose gel electrophoresis in absence of Cu2+. A digest of the protocol:
(§1)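 No Cu2+ was added. Supercoiled pBR322 DNA (500 ng) was incubated with test compound (in DMSO, final ≤5%) in 25 µL of 10 mM Tris-HCl, pH 8.0, at 37 °C for 60 min, with DNA alone as the blank. Products were separated on a 1.0% agarose gel with ethidium bromide in TBE at 110-120 V for 2-3 h and photographed under UV. Read-out was % nicked (form II) DNA.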

Experiment [2] concerns Escherichia coli. The experiment in a line: Induction of strand scission in pBR322 DNA assessed as conversion from supercoiled form to nicked form at 500 uM after 60 mins by agarose gel electrophoresis in presence of Cu2+. A digest of the protocol: (§2)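 Supercoiled pBR322 plasmid DNA (500 ng) was incubated with 20 µM Cu2+ and test compound (in DMSO, final ≤5%) in 25 µL of 10 mM Tris-HCl, pH 8.0, at 37 °C for 60 min. Controls were DNA alone and DNA + Cu2+. Products were run on a 1.0% agarose gel with 0.7 µg/mL ethidium bromide in TBE, pH 8.3, at 110-120 V for 2-3 h, then imaged under UV. Read-out was % form II (nicked) DNA.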

The subject of experiment [3] is Escherichia coli. The experiment in a line: Induction of strand scission in pBR322 DNA assessed as conversion from supercoiled form to nicked form at 250 uM after 60 mins by agarose gel electrophoresis in presence of Cu2+. A digest of the protocol: as §2
For experiment [4], the system named is Escherichia coli. Briefly: Induction of strand scission in supercoiled pBR322 DNA by agarose gel electrophoresis in presence of Cu2+. The gist of the method:
as §2

Experiment [5] deals with Escherichia coli. The experiment in a line: Induction of strand scission in supercoiled pBR322 DNA by agarose gel electrophoresis in presence of Fe2+.
The subject of experiment [6] is Escherichia coli. Briefly: Induction of strand scission in supercoiled pBR322 DNA by agarose gel electrophoresis in presence of Cu2+ and alkali.
Experiment [7] has as its system Escherichia coli. The experiment in a line: Induction of strand scission in pBR322 DNA assessed as conversion from supercoiled form to nicked form at 1000 uM after 60 mins by agarose gel electrophoresis in presence of Cu2+. The gist of the method:
as §2

Experiment [8] concerns Escherichia coli. Briefly: Induction of strand scission in supercoiled pBR322 DNA by agarose gel electrophoresis in absence of added metal ion.
The subject of experiment [9] is Escherichia coli. Briefly: Induction of strand scission in pBR322 DNA assessed as conversion from supercoiled form to nicked form at 100 uM after 60 mins by agarose gel electrophoresis in presence of Cu2+. A digest of the protocol: as §2
Experiment [10] concerns Escherichia coli. Briefly: Induction of strand scission in pBR322 DNA assessed as conversion from supercoiled form to nicked form at 50 uM after 60 mins by agarose gel electrophoresis in presence of Cu2+. The gist of the method: as §2
The subject of experiment [11] is Escherichia coli. Briefly: Induction of strand scission in pBR322 DNA assessed as conversion from supercoiled form to nicked form at 250 uM after 60 mins by agarose gel electrophoresis in absence of Cu2+. The gist of the method:
as §1

Calls of active or inactive are those of the source. No cut-off for these calls is given here.

On to `COc1cc2ccc(=O)oc2cc1O`, for which the Activity was 3% with Escherichia coli [1]; 22% in the experiment on Escherichia coli [2]; 15% in the experiment on Escherichia coli [3]; “Dose-dependent effect” in the experiment on Escherichia coli [4]; 36% in the experiment on Escherichia coli [7]. Moreover, the outcome in the experiment with Escherichia coli [5], in the experiment on Escherichia coli [6] and in the experiment on Escherichia coli [8] was inactive.
For `COc1cc2oc(=O)ccc2cc1O`, the Activity was 2% with Escherichia coli [1]; 26% in the experiment on Escherichia coli [2]; 14% in the experiment on Escherichia coli [3]; “Dose-dependent effect” in the experiment with Escherichia coli [4]; 42% in the experiment on Escherichia coli [7]. Also, the outcome with Escherichia coli [5] and in the experiment on Escherichia coli [8] was inactive.
For `O=c1ccc2cc(O)c(O)cc2o1`, the Activity is 76% in the experiment with Escherichia coli [3]; 64% with Escherichia coli [9]; 55% in the experiment with Escherichia coli [10]; “Dose-dependent effect” in the experiment on Escherichia coli [4]; 2% with Escherichia coli [11]. Also, the result with Escherichia coli [5] and with Escherichia coli [8] was inactive.
